The source of these data is ChEMBL document CHEMBL4414574, “Structure-Based Discovery and Development of a Series of Potent and Selective Bromodomain and Extra-Terminal Protein Inhibitors” (J Med Chem, 2019).

Active and inactive are the calls of the source. No cut-off for these calls is given here.

The target of data set [1] is T1, Bromodomain-containing protein 4 (Homo sapiens, UniProt O60885). Nature of the data set: Displacement of 5-FITC labelled (+)-JQ1 from His6-tagged human BRD4 bromodomain 1 expressed in Escherichia coli BL21(DE3) )-codon plus-RIL cells incubated for 4 hrs in dark condition by fluorescence anisotropy binding assay. Background: In fluorescence polarisation assays a small probe gives low polarisation when free and higher when bound to something large.

In the next data set the test system is MM1.S. Nature of the data set: Antiproliferative activity against human MM1S cells after 72 hrs by CCK8 or SRB assay. The format is functional, cell-based. Put shortly: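 IC50 against MM.1S cell proliferation was taken as the mean of three independent experiments, each run in triplicate, reported with SEM.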
On the technique in general: Formazan colour is commonly taken as a measure of viable cells.

Data set [2] deals with Histone acetyltransferase p300 (Homo sapiens) (UniProt Q09472). Nature of the data set: Inhibition of EP300 (unknown origin) at 1 uM. Put shortly: (§1)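 Bromodomain binding panel (32 bromodomains) screened at 1 μM; primary binding read-out reported as percent of control, lower values meaning stronger binding.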
For data set [3], the target named is T1, Bromodomain-containing protein 4. Nature of the data set: Inhibition of BRD4 bromodomain 2 (unknown origin).
The target of data set [4] is Bromodomain-containing protein 2 (Homo sapiens) (UniProt P25440). Briefly: Inhibition of BRD2 bromodomain 2 (unknown origin). Put shortly: as §1
Data set [5] has as its target T1, Bromodomain-containing protein 4. Nature of the data set: Inhibition of BRD4 bromodomain 1 (unknown origin). Put shortly: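 BRD4 BD1 (His6-tagged, E. coli BL21(DE3)-expressed, Ni-NTA purified) at 10 nM with 5 nM FITC-labelled (+)-JQ1 tracer; 50 mM HEPES pH 7.4, 150 mM NaCl, 0.5 mM CHAPS, DMSO 2‰ final; graded inhibitor; 4 h dark equilibration at room temperature; fluorescence anisotropy read (ex 485/em 530 nm). IC50 from two independent experiments in duplicate, mean ± SEM.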

The target in data set [6] is Bromodomain-containing protein 2 (Homo sapiens) (UniProt P25440). Nature of the data set: Inhibition of BRD2 bromodomain 1 (unknown origin).
The test system of another data set is SK-OV-3. Briefly: Antiproliferative activity against human SKOV3 cells after 72 hrs by CCK8 or SRB assay. The format is functional, cell-based.
The species named for another data set is Homo sapiens. Nature of the data set: Antiproliferative activity against human TY82 cells after 72 hrs by CCK8 or SRB assay. It counts as functional, cell-based.
A further data set relates to RKO. Briefly: Antiproliferative activity against human RKO cells after 72 hrs by CCK8 or SRB assay. The format is functional, cell-based.
For another data set, the system named is AGS. Nature of the data set: Antiproliferative activity against human AGS cells after 72 hrs by CCK8 or SRB assay. The format is functional, cell-based.
The subject of another data set is MV4-11. Nature of the data set: Antiproliferative activity against human MV4-11 cells after 72 hrs by CCK8 or SRB assay. It counts as functional, cell-based.
The subject of a further data set is HT-29. Nature of the data set: Antiproliferative activity against human HT-29 cells after 72 hrs by CCK8 or SRB assay. The format is functional, cell-based.
The next data set relates to Hep 3B2. Briefly: Antiproliferative activity against human Hep3B cells after 72 hrs by CCK8 or SRB assay. It counts as functional, cell-based.
The next data set deals with NCI-H1299. Briefly: Antiproliferative activity against human NCI-H1299 cells after 72 hrs by CCK8 or SRB assay. It counts as functional, cell-based.
Another data set concerns MDA-MB-436. Briefly: Antiproliferative activity against human MDA-MB-436 cells after 72 hrs by CCK8 or SRB assay. The format is functional, cell-based.
For a further data set, the system named is MDA-MB-468. Nature of the data set: Antiproliferative activity against human MDA-MB-468 cells after 72 hrs by CCK8 or SRB assay. The format is functional, cell-based.
Another data set relates to A549. Nature of the data set: Antiproliferative activity against human A549 cells after 72 hrs by CCK8 or SRB assay. It counts as functional, cell-based.
For another data set, the system named is SW-620. Briefly: Antiproliferative activity against human SW620 cells after 72 hrs by CCK8 or SRB assay. It counts as functional, cell-based.
Another data set concerns BT-549. Briefly: Antiproliferative activity against human BT549 cells after 72 hrs by CCK8 or SRB assay. It counts as functional, cell-based.
The next data set concerns NCI-H522. Briefly: Antiproliferative activity against human NCI-H522 cells after 72 hrs by CCK8 or SRB assay. The format is functional, cell-based.
A further data set concerns HuTu80. Briefly: Antiproliferative activity against human HuTu 80 cells after 72 hrs by CCK8 or SRB assay. The format is functional, cell-based.
The subject of another data set is KG-1. Briefly: Antiproliferative activity against human KG1 cells after 72 hrs by CCK8 or SRB assay. It counts as functional, cell-based.
Data set [7] is described as follows: AUC (0 to t) in ICR mouse at 10 mg/kg, po administered via gavage measured after 0.25 to 24 hrs by UPLC/MS analysis. The format is ADME, organism-based. Details: time 0.25-24 hr, dose 10 mg/kg, route oral. As to conditions: in vivo. Put shortly: (§2)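 Male ICR mice were dosed orally in 1% DMSO/0.5% HPMC vehicle. Plasma (and brain, where stated) concentrations gave Tmax, Cmax, T1/2, AUC0-t and AUC0-inf.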

Data set [8] in a line: AUC (0 to infinity) in ICR mouse at 10 mg/kg, po administered via gavage measured after 0.25 to 24 hrs by UPLC/MS analysis. The format is ADME, organism-based. Also on record: dose 10 mg/kg, route oral, time infinity. As to conditions: in vivo. The essentials:
as §2

Data set [9] is described as follows: Half life in ICR mouse at 10 mg/kg, po administered via gavage measured after 0.25 to 24 hrs by UPLC/MS analysis. It counts as ADME, organism-based. Particulars: in vivo. Put shortly:
(§3)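 Male ICR mice dosed orally in 1% DMSO/0.5% HPMC vehicle; plasma or brain drug levels used to derive Tmax, Cmax, AUC0-t, AUC0-inf and T1/2.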

The nature of data set [10]: Cmax in ICR mouse at 10 mg/kg, po administered via gavage measured after 0.25 to 24 hrs by UPLC/MS analysis. Details: dose 10 mg/kg, route oral. The format is ADME, organism-based. Particulars: in vivo. Put shortly:
as §3

Data set [11] is described as follows: Tmax in ICR mouse at 10 mg/kg, po administered via gavage measured after 0.25 to 24 hrs by UPLC/MS analysis. The format is ADME, organism-based. As to conditions: in vivo. Put shortly: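 Male ICR mice dosed orally (3, 10 or 100 mg/kg, per line) in 1% DMSO/0.5% HPMC vehicle; plasma drug levels measured.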

Chain of Histone acetyltransferase p300 (Homo sapiens) (Q09472 whole entry): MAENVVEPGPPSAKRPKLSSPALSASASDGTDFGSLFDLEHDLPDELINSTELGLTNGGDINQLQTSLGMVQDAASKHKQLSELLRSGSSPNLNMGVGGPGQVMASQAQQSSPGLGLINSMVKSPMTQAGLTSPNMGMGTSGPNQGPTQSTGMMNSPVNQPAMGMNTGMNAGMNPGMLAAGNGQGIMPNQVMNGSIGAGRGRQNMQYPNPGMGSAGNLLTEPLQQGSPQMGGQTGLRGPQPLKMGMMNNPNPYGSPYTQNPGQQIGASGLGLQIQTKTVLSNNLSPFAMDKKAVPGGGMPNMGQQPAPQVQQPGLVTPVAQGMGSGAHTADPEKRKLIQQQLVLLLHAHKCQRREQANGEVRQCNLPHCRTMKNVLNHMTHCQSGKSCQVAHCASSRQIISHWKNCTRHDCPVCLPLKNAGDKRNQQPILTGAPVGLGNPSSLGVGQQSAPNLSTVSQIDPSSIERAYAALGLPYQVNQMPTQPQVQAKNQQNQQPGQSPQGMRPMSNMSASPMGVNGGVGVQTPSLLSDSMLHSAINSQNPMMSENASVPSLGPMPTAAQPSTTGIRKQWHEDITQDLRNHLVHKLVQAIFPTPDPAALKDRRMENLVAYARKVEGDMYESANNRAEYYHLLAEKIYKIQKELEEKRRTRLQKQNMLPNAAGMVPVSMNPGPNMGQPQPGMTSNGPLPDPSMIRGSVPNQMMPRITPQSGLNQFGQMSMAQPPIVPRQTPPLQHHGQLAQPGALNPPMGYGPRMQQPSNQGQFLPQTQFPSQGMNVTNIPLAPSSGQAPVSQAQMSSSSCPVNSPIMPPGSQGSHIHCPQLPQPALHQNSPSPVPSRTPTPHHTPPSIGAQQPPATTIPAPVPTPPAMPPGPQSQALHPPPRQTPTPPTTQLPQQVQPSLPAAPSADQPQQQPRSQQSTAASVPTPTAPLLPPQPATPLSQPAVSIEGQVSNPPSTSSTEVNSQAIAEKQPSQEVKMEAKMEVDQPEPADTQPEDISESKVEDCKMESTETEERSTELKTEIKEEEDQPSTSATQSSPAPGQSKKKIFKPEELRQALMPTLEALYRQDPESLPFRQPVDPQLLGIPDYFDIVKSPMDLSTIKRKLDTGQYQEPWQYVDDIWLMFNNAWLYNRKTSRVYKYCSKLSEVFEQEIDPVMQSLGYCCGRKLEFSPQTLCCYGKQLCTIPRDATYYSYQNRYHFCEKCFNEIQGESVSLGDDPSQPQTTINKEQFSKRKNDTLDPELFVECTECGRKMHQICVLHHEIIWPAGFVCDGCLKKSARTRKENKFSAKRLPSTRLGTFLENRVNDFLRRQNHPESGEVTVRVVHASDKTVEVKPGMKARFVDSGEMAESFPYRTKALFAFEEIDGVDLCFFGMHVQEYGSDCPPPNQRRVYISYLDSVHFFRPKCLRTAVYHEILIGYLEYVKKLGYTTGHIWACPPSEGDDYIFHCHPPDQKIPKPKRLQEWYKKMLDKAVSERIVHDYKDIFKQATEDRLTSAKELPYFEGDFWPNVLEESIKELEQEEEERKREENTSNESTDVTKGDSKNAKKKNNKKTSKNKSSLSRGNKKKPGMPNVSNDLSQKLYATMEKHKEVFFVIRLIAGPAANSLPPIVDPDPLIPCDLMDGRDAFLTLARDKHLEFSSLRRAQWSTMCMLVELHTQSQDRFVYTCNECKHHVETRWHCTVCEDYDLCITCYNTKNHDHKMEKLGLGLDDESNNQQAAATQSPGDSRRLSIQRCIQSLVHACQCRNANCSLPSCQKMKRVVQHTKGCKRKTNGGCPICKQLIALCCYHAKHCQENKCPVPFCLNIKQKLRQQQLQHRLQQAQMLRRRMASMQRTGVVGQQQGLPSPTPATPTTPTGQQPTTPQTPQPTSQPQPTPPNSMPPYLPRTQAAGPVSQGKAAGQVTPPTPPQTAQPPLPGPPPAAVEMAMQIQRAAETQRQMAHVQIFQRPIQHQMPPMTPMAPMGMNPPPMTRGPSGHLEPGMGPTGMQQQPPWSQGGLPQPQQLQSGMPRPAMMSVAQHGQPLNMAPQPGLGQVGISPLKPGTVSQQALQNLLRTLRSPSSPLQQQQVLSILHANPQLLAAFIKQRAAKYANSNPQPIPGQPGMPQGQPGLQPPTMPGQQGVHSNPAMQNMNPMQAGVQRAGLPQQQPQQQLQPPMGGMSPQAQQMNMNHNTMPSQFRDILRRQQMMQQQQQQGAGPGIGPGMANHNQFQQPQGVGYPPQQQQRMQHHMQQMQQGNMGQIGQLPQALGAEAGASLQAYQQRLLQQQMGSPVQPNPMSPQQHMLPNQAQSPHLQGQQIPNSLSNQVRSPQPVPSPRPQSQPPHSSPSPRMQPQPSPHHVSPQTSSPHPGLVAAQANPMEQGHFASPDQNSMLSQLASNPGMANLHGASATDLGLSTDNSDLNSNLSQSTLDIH
Chain of Bromodomain-containing protein 2 (Homo sapiens) (P25440 whole entry, looked up): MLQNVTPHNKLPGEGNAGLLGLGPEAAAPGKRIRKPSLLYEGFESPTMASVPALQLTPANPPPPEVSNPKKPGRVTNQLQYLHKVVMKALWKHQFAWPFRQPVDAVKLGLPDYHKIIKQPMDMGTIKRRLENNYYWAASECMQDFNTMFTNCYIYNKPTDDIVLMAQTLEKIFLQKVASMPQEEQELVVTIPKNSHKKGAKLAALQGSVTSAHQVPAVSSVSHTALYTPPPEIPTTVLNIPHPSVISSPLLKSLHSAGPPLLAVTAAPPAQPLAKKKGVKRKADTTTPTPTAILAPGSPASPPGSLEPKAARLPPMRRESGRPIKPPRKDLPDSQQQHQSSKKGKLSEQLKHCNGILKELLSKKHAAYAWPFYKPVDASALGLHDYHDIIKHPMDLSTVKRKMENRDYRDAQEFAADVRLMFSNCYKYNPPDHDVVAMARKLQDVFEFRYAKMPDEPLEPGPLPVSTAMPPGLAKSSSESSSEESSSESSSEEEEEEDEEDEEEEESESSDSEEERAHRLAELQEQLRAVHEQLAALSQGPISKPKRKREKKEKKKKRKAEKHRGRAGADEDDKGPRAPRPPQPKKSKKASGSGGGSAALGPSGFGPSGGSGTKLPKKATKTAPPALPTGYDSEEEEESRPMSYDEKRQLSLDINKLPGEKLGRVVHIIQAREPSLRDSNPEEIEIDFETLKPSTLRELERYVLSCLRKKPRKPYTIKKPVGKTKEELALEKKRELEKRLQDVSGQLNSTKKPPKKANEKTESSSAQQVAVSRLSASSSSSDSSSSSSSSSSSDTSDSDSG

In the case of `Cc1ccc(N2C(=O)CSC2c2ccc3c(c2)N(C2CC2)C(C)C(=O)N3C)cc1` (stereo not drawn), in data set [1], the IC50 (as a rule, the point on the concentration scale where inhibition reaches its midpoint) came out at 142 nM.
For `Cc1ccc(-n2nnnc2-c2ccc3c(c2)N(C2CCCC2)C(C)C(=O)N3C)cc1` (stereo not drawn), the IC50 came to 1230 nM with MM1.S and 9.5 nM in [1].
For `Cc1ccc(-n2nc(C(=O)N3CCN(C4CC4)CC3)nc2-c2ccc3c(c2)N(C2CCCC2)[C@H](C)C(=O)N3C)cc1` the same measures were 87.5 nM and 5.9 nM.
Turning to `Cc1ccc(-n2nc(C(=O)N3C4CCC3CN(C)C4)nc2-c2ccc3c(c2)N(C2CCCC2)[C@H](C)C(=O)N3C)cc1`, the inhibition entry in data set [2] was “inactive”. Besides, the IC50 with MM1.S was 7.9 nM; in [1], 6.6 nM. Besides, the inhibition result in [3], in [4] and in data set [5] was “Active” throughout. The “inhibition activity call (active/inactive)” value in data set [6] was “Active”.
As to `Cc1ccc(-n2nc(C(=O)N3CCCN(C)CC3)nc2-c2ccc3c(c2)N(C2CCCC2)[C@H](C)C(=O)N3C)cc1`, the inhibition entry in [2] is “inactive”. For the same compound, in the data set on MM1.S, half-maximal inhibition (IC50) required 8 nM. The inhibition result in [3], in data set [4] and in data set [5] was “Active” in each case. Further, in [6], the “inhibition activity call (active/inactive)” value is “Active”.
Consider `Cc1ccc(-n2nc(C(=O)N3CCN(C(C)C)CC3)nc2-c2ccc3c(c2)N(C2CCCC2)[C@H](C)C(=O)N3C)cc1`, for which the IC50 is 125 nM in the data set on MM1.S and 4.8 nM in data set [1].
Take `C[C@@H]1C(=O)N(C)c2ccc(-c3nc(C(=O)N4CCN(C)CC4)nn3-c3ccccc3)cc2N1C1CCCC1`: the figures for the IC50 (in the data set with MM1.S; in data set [1]) were 60.1 nM and 7.1 nM, respectively.
With `CCN1CCN(C(=O)c2nc(-c3ccc4c(c3)N(C3CCCC3)[C@H](C)C(=O)N4C)n(-c3ccc(C)cc3)n2)CC1`, the IC50 with MM1.S was 25.1 nM; in data set [1], 5.8 nM.
For the compound `Cc1sc2c(c1C)C(c1ccc(Cl)cc1)=N[C@@H](CC(=O)OC(C)(C)C)c1nnc(C)n1-2`, the result in the data set with SK-OV-3, in the data set listed under Homo sapiens, in the data set on RKO, with AGS, in the data set with MV4-11 and in the data set on HT-29 was Active. For the same compound, the outcome with Hep 3B2, in the data set with NCI-H1299, in the data set on MDA-MB-436, in the data set with MDA-MB-468, with A549 and in the data set on SW-620 was Active. Also, the outcome in the data set with BT-549, in the data set with NCI-H522, with HuTu80 and with KG-1 was Active.
Consider `Cc1ccc(-n2nc(C(=O)N3CC4CCC(C3)N4C)nc2-c2ccc3c(c2)N(C2CCCC2)[C@H](C)C(=O)N3C)cc1`, for which the inhibition entry in [2] was “inactive”. For the same compound, the IC50 turned out to be 10.1 nM with MM1.S and 4.6 nM in data set [1]. In addition, the inhibition result in data set [3], in data set [4] and in [5] was “Active” each time. The “inhibition activity call (active/inactive)” value in data set [6] was “Active”.
As to `Cc1onc(-c2ccccc2)c1-c1ccc2c(c1)N(C1CCCC1)[C@H](C)C(=O)N2C`, the IC50 in data set [1] was found to be 100 nM.
`Cc1ccc(-n2nnnc2-c2ccc3c(c2)N(C2CC2)C(C)C(=O)N3C)cc1` (stereo not drawn): the results for the IC50 (in the data set on MM1.S; in [1]) were 47.7 nM and 14.4 nM, respectively.
For `Cc1ccc(-n2nc(C(=O)N3C[C@@H](NC(=O)OC(C)(C)C)C4(CC4)C3)nc2-c2ccc3c(c2)N(C2CCCC2)[C@H](C)C(=O)N3C)cc1` the same measures were 485 nM and 9.6 nM.
For `Cc1ccc(-n2nc(C(=O)N3CCN(C)CC3)nc2-c2ccc3c(c2)N(C2CCCC2)[C@H](C)C(=O)N3C)c(C)c1`, in that order: 17.8 nM and 4.5 nM.
On to `Cc1ccc(-n2nc(C(=O)N3CCN4CCCC4C3)nc2-c2ccc3c(c2)N(C2CCCC2)[C@H](C)C(=O)N3C)cc1` (stereo partly drawn), for which the inhibition entry in data set [2] is “inactive”. The figures for the IC50 (in the data set on MM1.S; in data set [1]) were 6.4 nM and 8.7 nM, respectively. In addition, the inhibition result in data set [3], in data set [4] and in data set [5] was “Active” throughout. In [6], the “inhibition activity call (active/inactive)” value is “Active”.
For the compound `C[C@@H]1C(=O)N(C)c2ccc(-c3nc(C(=O)N4CCN(C)CC4)nn3-c3ccc(Cl)cc3)cc2N1C1CCCC1`, the IC50 was determined as 48.5 nM with MM1.S and 6.8 nM in [1].
For `Cc1ccc(-n2nc(C(=O)N(C)CCN(C)C)nc2-c2ccc3c(c2)N(C2CCCC2)[C@H](C)C(=O)N3C)cc1`, the inhibition entry in data set [2] was “inactive”. The IC50 with MM1.S worked out at 16.2 nM; in [1], 7 nM. The inhibition entry in data set [3], in [4] and in data set [5] was “Active” in each case. Further, in [6], the “inhibition activity call (active/inactive)” value was “Active”.
For the compound `Cc1ccc(-n2nc(C(=O)N3CCN(C)CC3)nc2-c2ccc3c(c2)N(C2CCCC2)[C@H](C)C(=O)N3C)cc1F`, in [7], the AUC(0-t) (in general, exposure summed from dosing to a finite time, without extrapolation to infinity) was found to be 8150 ng·h/mL. The AUC(0-inf) (usually the area under the concentration-time curve extrapolated to infinity) in [8] was found to be 8360 ng·h/mL. The inhibition result in data set [2] is “inactive”. Besides, the IC50 was 13 nM in the data set with MM1.S and 4.2 nM in data set [1]. The half-life – broadly, how long it takes for the measured level to halve – in data set [9] was 90 min. For the same compound, the Cmax (commonly the peak of the concentration-time curve) in data set [10] stood at 4970 ng/mL. In addition, the inhibition result in data set [3], in data set [4] and in [5] was “Active” throughout. For the same compound, the Tmax – broadly, the time from dosing to the highest level – in [11] came out at 18 min. Besides, in data set [6], the “inhibition activity call (active/inactive)” value is “Active”.
Turning to `Cc1ccc(-n2nc(C(=O)N3CCC4(CCCC4)CC3)nc2-c2ccc3c(c2)N(C2CCCC2)[C@H](C)C(=O)N3C)cc1`, the IC50 came to 2400 nM with MM1.S and 27.2 nM in data set [1].
For `Cc1ccc(-n2nc(C(=O)N3C[C@@H](N)C4(CC4)C3)nc2-c2ccc3c(c2)N(C2CCCC2)[C@H](C)C(=O)N3C)cc1`, in that order: 43.5 nM and 6.1 nM.
On to `Cc1ccc(-n2nc(C(=O)N3CCC4(CCOC4)CC3)nc2-c2ccc3c(c2)N(C2CCCC2)[C@H](C)C(=O)N3C)cc1`, for which the IC50 came to 485 nM in the data set on MM1.S and 7.9 nM in [1].
